# This is a sample that favours compounds with a hit; in the whole collection about 1.9% have one here.
# PLCb3 inh – human PLC-beta3 inhibitors, primary screen, biochemical, fluorescence; Purified PLC-beta3, fluorogenic substrate; inhibition, % at 12.2 µM; 370,000 compounds, 0.18% hits; AID 720704, 2013;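 note: 0% = median of compound wells on plate and 100% = full blocker control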
# Target sequence (Q01970 whole entry, looked up): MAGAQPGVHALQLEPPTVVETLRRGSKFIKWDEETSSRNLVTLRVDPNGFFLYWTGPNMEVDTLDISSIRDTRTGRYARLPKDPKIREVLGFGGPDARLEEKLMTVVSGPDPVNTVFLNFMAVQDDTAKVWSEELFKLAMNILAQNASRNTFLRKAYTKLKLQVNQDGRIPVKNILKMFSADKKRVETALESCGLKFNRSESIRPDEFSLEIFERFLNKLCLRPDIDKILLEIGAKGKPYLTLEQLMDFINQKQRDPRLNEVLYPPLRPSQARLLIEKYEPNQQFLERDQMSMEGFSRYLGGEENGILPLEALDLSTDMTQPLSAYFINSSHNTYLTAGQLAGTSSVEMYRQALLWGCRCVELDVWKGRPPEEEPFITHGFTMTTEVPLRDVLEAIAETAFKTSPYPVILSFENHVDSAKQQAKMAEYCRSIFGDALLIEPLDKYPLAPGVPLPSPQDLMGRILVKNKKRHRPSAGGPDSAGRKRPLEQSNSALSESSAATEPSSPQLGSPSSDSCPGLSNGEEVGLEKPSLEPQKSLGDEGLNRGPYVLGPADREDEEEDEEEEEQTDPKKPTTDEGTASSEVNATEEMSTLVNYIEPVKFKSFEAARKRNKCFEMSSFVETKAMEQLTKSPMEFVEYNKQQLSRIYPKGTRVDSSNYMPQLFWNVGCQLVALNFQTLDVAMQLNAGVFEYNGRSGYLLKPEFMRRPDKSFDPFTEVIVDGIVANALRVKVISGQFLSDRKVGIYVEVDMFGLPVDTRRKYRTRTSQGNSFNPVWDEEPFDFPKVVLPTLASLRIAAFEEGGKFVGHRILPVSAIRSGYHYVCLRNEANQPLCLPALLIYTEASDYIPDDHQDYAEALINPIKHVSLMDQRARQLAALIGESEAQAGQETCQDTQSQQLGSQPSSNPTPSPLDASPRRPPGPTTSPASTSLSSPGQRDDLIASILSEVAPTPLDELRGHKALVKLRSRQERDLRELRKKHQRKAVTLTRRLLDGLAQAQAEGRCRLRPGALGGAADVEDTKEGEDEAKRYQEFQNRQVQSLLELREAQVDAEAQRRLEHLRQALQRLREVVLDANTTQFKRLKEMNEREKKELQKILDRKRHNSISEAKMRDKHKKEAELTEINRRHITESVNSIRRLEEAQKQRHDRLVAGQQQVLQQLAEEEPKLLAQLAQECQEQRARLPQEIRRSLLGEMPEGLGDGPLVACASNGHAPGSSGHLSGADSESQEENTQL
# TbMetRS inhib – T. brucei MetRS inhibitors, primary screen, biochemical, luminescence; methionyl-tRNA synthetase (Trypanosoma brucei brucei); purified T. brucei MetRS, ATP depletion, Kinase-Glo luminescence; inhibition, % at 11.9 µM; 360,000 compounds, 0.4% hits;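 active = inhibition above a per-plate cutoff of the control wells' mean inhibition plus 3 SD, cut at about 5.5% in these data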;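 note: 0% = DMSO wells median and 100% = median of wells with control inhibitor compound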
#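 Test system – parasite MetRS enzyme · Reagent – substrates ATP, L-methionine and bulk Escherichia coli tRNA · Doses – 11.9 µM compound single dose, 0.9% DMSO · Times – 15 min enzyme-compound preincubation, 2 h reaction, 10 min detection, 25 °C · Signal – Kinase-Glo luminescence, ATP depletion format · Controls – DMSO-only wells as low control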
# PLCg1 inh – PLC-gamma1 enzyme inhibitors, primary screen, biochemical, fluorescence, purified enzyme | 1-phosphatidylinositol 4,5-bisphosphate phosphodiesterase gamma-1 (Homo sapiens), P19174 | fluorogenic substrate | inhibition, % at 12.2 µM | 370,000 compounds, 0.84% hits; in the data active = inhibition above about 9.5%
# HGIII-sPLA2 inh – human group III sPLA2 inhibitors, primary screen, biochemical, QFRET, BODIPY PC-A2 liposome substrate; Group 3 secretory phospholipase A2 (Homo sapiens), Q9NZ20; QFRET BODIPY PC-A2 liposome hydrolysis, fluorescence; inhibition, % at 12.2 µM; 370,000 compounds, 0.56% hits; AID 743126, 2013;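 active = inhibition above mean plus 3 SD of compounds lying within the high and low control bounds, cut at about 19% in these data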;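 note: 0% = median of test compound wells and 100% = no enzyme DMSO wells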
# PLCgamma1 ctr – PLC-gamma1 enzyme inhibitors, counter-screen for PLC-beta3 inhibitor project, biochemical, fluorescence | inhibition, % at 12.3 µM | 3,300 compounds, 3.1% hits | purified PLC-gamma1, fluorogenic substrate | AID 743258, 2014 | shares compounds with PLCg1 inh; in the data active = inhibition above about 9.5%
# PLCb3 confirm – PLC-beta3 inhibitor confirmation, biochemical, fluorescence, purified enzyme; shares compounds with PLCg1 inh; fluorogenic substrate fluorescence; inhibition, % at 12.3 µM; 3,300 compounds, 1% hits
# * hit, by the source's call; . = not tested or not shown. Cut-off read from the data, not from the text of the source, unless noted: active = inhibition above about 11%; inactive = the rest.
SMILES,PLCb3 inh,TbMetRS inhib,PLCg1 inh,HGIII-sPLA2 inh,PLCgamma1 ctr,PLCb3 confirm
CCOc1cc(/C=N/Nc2nnc(C)n2N)ccc1O,5,1,20*,11,-5,-1
COC(=O)[C@]12C[C@H](CC(=O)NCc3cccc4ccccc34)C(=O)N(Cc3ccco3)C1=C[C@H](C(C)C)O[C@@H]2C1CC1,1,.,3,-8,.,.
CCc1nc2ccc(C(=O)N3CCCC(C(N)=O)C3)cn2c1N(C)Cc1ccc(OC)cc1 (stereo not given),0,0,10*,-6,-8,-4
Cc1[nH]c2ccccc2c1N=Nc1cc(C(=O)O)cc(C(=O)O)c1,-4,2,11*,3,-2,1
Cc1ccc(S(=O)(=O)/N=C2/NC(=O)/C(=C\c3ccccc3)S2)cc1,-5,0,-1,-71,.,.
Cc1ccc(NS(=O)(=O)c2ccc(OCC(=O)NCc3ccncc3)cc2)cc1,11*,0,3,-17,-7,-1
O=S(=O)(c1ccc(F)c(F)c1)N1CCN(Cc2ccc3c(c2)OCO3)CC1,4,0,11*,-4,0,0
O=C(CNCc1ccc(Cl)cc1)Nc1ccc2c(c1)OCCO2,1,-1,10*,6,-6,1
C=CCn1c(SCC(=O)Nc2ccccc2-c2ccccc2)nnc1-c1ccc(Cl)cc1,-7,.,10*,-11,-7,-4
CN1C(=O)C(c2cn(C)c3ccccc23)(c2cn(C)c3ccccc23)c2cc(F)ccc21,-1,0,2,-7,.,.
COC(=O)c1sc(N)c(C(=O)OC)c1CSc1nnnn1C,0,-1,9.9*,5,-3,2
Cc1ccc(F)cc1NC(=O)CCOc1ccccc1,11*,0,11*,-1,5,4
C#CCNC(=O)C[C@H]1C[C@@]2(C(=O)OC)C(=C[C@H](COCc3ccccc3)O[C@@H]2C)N(Cc2ccc(Cl)cc2Cl)C1=O,-1,.,1,-18,.,.
C[C@]12Cc3ccccc3C1CC1=N[C@@H](c3ccc(C(F)(F)F)cc3)O[C@@]13C[C@@H]2C(=O)N3Cc1ccncc1 (stereo not given in full),-7,.,-10,-7,.,.
O=C(OCn1nnc2ccccc2c1=O)c1ccc(S(=O)(=O)N2CCOCC2)cc1,.,0,.,.,.,.
Cc1ccccc1NC(=O)C(C)Sc1nnc(CN2CCCC2)n1Cc1ccccc1 (stereo not given),0,0,10*,3,-5,-2
Cc1cccc(-c2noc(C(C)NC(=O)c3ccco3)n2)c1 (stereo not given),2,-1,13*,7,4,-1
Cc1ccc(N2CC(C(=O)NCc3cccnc3)CC2=O)cc1 (stereo not given),-4,0,0,4,.,.
CCN(CC)C(=O)CC[C@H]1CC[C@]2(CCCN(Cc3ccccc3)C2)O1,1,.,-1,0,.,.
O=C(NCc1ccc2c(c1)OCO2)c1cccs1,6,0,1,-9,.,.
O=C(CCn1c(=S)oc2ccccc21)NC1CCCCCCC1,-1,1,10.0*,6,-4,0
CCN(CC)C(=O)CC[C@H]1CC[C@]2(CCCN(Cc3nccs3)C2)O1,-3,.,5,13,.,.
CCN(CC)S(=O)(=O)c1ccc(C(=O)OCn2nnc3ccccc3c2=O)cc1,17*,-1,7,-20,-2,-1
Cc1nc(C(F)(F)F)ccc1C(=O)N1CCC1(C)C(=O)NS(=O)(=O)c1ccc2c(c1)CCO2 (stereo not given),2,0,10*,0,4,2
COC(=O)[C@H](CC1(c2cn(S(=O)(=O)CC[Si](C)(C)C)c3ccccc23)C(=O)Nc2ccccc21)NC(=O)OC(C)(C)C (stereo not given in full),-27,.,-20,-8,.,.
SMILES,PLCb3 inh,TbMetRS inhib,PLCg1 inh,HGIII-sPLA2 inh,PLCgamma1 ctr,PLCb3 confirm
CC1CC(C)CN(C(=O)c2ccc(CSc3nc4ccncc4[nH]3)cc2)C1 (stereo not given),14*,-1,9,-24,-10,-4
CCOc1cc(/C=N/Nc2ncnc(Cl)c2N)ccc1O,-10,0,-6,9,.,.
O=C1C[C@@H](C(=O)Nc2ccc(Cl)cc2)[C@@H](c2ccccc2)O1,0,.,0,-6,.,.
CC(C)(C)CCN1C[C@@H]2C(CNC(=O)c3cc(Cl)cc(Cl)c3)[C@@H]2C1 (stereo not given in full),4,.,1,-5,.,.
COc1ccc(Nc2nc(Nc3ccc(OC)cc3)nc(SC3=NCCS3)n2)cc1,1,0,13*,-1,4,4
CCOc1cccc(/C=N\NC(=O)Cc2cccs2)c1O,-90,.,-69,-18,.,.

# Bioassay records as filed in PubChem.
